From article PMC3190670 (ChemMedChem, 2011)

System: Bovine brain tubulin
Assay: turbidimetric tubulin assembly
Format: biochemical, Bos taurus
Conditions: read-out: IC50 ± SD [μM]^[a]; 10 μM tubulin, glutamate buffer, GTP, 30°C, 20 min
Summary of the method: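 Purified bovine brain tubulin was preincubated with varying test-compound concentrations in glutamate buffer at 30°C, then cooled to 0°C. GTP was added, and mixtures went into 0°C cuvettes and were warmed to 30°C. Assembly was followed turbidimetrically in a recording spectrophotometer. IC50 was the concentration that cut the extent of assembly by 50% after 20 min.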

Structure (SMILES) | IC50 [µM]
COc1cc2oc(C(=O)c3cc(OC)c(OC)c(OC)c3)cc2cc1N [3g, (5-Amino-6-methoxybenzo[b]furan-2-yl)(3,4,5-trimethoxyphenyl)methanone] | 1.4 ± 0.01
COc1cc2oc(C(=O)c3cc(OC)c(OC)c(OC)c3)c(C)c2cc1N [3h, (5-Amino-3-methyl-6-methoxybenzo[b]furan-2-yl)(3,4,5-trimethoxyphenyl)methanone] | 0.56 ± 0.08
COc1cc(C(=O)c2cc3cc(N)cc(OC)c3o2)cc(OC)c1OC [3i, (5-Amino-7-methoxybenzo[b]furan-2-yl)(3,4,5-trimethoxyphenyl)methanone] | 3.1 ± 0.2
COc1cc(C(=O)c2oc3c(OC)cc(N)cc3c2C)cc(OC)c1OC [3j, (5-Amino-3-methyl-7-methoxybenzo[b]furan-2-yl)(3,4,5-trimethoxyphenyl)methanone] | 1.6 ± 0.1
C=C(Br)C(=O)Nc1cccc2oc(C(=O)c3cc(OC)c(OC)c(OC)c3)cc12 [4a, 2-Bromo-N-[2-(3,4,5-trimethoxybenzoyl)-1-benzo[b]furan-4-yl]acrylamide] | > 40
